Screening data (PubChem)
SENP1 inh – blocks the human SENP1 SUMO protease catalytic domain | 360,000 compounds, 0.21% hits | AID 624204 | recombinant SENP1 catalytic domain, CyPet-SUMO1-YPet FRET cleavage | inhibition, % at 10 µM;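 active means inhibition at least 30% at 10 µM, raw YFP signal under a set limit, fluorescence ratio 0.5 to 1.5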
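Material – human SENP1 catalytic domain · Input – SENP1 enzyme, 20 pM final · Compound dosing – single concentration of 10 µM compound, 0.5% DMSO final · Timing – enzyme reaction for 50 min at room temperature, dark · Measured by – FRET fluorescence in CFP and YFP emission channels · Control set – no-enzyme wells low, DMSO-plus-enzyme wells high control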
SENP6 block – inhibitors of human SENP6 protease. Recombinant SENP6 catalytic domain, aminoluciferin luminescence. 330,000 compounds, 1.8% hits. inhibition, % at 10 µM. Q9GZR1;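 active means inhibition above about 50% at the single tested dose, limit read from the data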
Target sequence (Q9GZR1 628-1112 limits assumed): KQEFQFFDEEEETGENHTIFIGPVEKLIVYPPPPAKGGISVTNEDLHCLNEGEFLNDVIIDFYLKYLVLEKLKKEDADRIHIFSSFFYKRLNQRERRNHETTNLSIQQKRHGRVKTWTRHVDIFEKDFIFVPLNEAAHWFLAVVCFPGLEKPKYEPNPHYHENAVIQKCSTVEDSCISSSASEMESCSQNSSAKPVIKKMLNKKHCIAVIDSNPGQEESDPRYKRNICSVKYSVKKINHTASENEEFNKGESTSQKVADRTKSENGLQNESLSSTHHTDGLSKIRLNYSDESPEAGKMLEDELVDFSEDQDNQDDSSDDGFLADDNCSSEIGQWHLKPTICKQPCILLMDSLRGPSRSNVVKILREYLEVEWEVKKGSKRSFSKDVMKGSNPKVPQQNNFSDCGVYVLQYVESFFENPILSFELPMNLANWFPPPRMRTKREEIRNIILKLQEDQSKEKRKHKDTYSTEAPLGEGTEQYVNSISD
SENP8 block-1 – blocks human SENP8 cleavage of Nedd8 substrate; Q96LD8; recombinant SENP8, Nedd8 substrate fluorescence; inhibition, % at 20 µM; 360,000 compounds, 0.64% hits; in the data active means inhibition mostly above about 40%, no sharp cut-off; inactive means mostly below about 27%
Apaf-1 inh – blocks human Apaf-1 apoptosome activity. O14727. reconstituted apoptosome caspase-3 activity, DEVD-Rh110 fluorescence. inhibition, % at 20 µM. 330,000 compounds, 0.71% hits. AID 489030; active means inhibition of at least 40% at 20 µM
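detection = Rh110 fluorescence intensity | test system = biochemical Apaf-1 apoptosome reconstitution | also added = cytochrome c and DEVD-Rh110 substrate | schedule = 30 min plus 50 min, RT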
SENP7 inh – SENP7 protease inhibition | AID 434973 | recombinant SENP7, Z-RLRGG-aminoluciferin luminescence, 40 min | inhibition, % at 5 µM | 330,000 compounds, 1.5% hits;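 active means inhibition above about 50% at the single test dose, limit read from the data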
SENP8 block-2 – inhibitors of human SENP8 protease | Q96LD8 | purified SENP8, Z-RLRGG-aminoluciferin cleavage, luminescence | inhibition, % at 10 µM | 330,000 compounds, 1.2% hits | AID 2540; in the data active means inhibition above about 50%
SENP8 confirm – confirmation of human SENP8 protease inhibitors; shares compounds with SENP7 inh; AID 488912; Recombinant SENP8, Z-RLRGG-aminoluciferin luminescence, 60 min; inhibition, % at 12.5 µM; 6,200 compounds, 40% hits;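 active means mean inhibition across replicates above about 50%, limit read from the data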
SENP6 conf – human SENP6 inhibition, confirmed. recombinant SENP6, Z-RLRGG-aminoluciferin luminescence. inhibition, % at 12.5 µM. 6,200 compounds, 58% hits. shares compounds with SENP7 inh. AID 488915
SENP7 conf – confirmation of human SENP7 protease inhibitors | shares compounds with SENP7 inh | 6,200 compounds, 69% hits | recombinant SENP7, Z-RLRGG-aminoluciferin luminescence, 40 min | inhibition, % at 12.5 µM
Casp3 SENP sel – inhibits human caspase-3 in SENP selectivity test | shares compounds with SENP7 inh | purified caspase-3, Z-DEVD-aminoluciferin luminescence, 60 min | inhibition, % at 12.5 µM | 6,200 compounds, 60% hits | AID 488918;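 active means mean inhibition above about 50%, limit read from the data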
Target sequence (P42574 28-227 limits assumed): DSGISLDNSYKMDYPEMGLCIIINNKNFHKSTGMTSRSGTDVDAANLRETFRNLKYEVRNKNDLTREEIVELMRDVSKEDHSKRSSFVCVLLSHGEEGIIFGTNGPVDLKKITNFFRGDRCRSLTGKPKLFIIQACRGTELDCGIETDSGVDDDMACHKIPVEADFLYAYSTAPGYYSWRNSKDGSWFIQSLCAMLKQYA
SENP luc ctr – counter-screen for SENP inhibitors: luminescence interference; 6,200 compounds, 39% hits; inhibition, % at 12.5 µM; Pre-incubated SENP8/Z-RLRGG-aminoluciferin, luciferase luminescence interference; shares compounds with SENP7 inh;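 active means mean inhibition above about 50% when retested at one dose, limit read from the data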
A number is an active result. A selection: hits, their analogues and other compounds. The true share with any hit is near 2.9%.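 How the source made its calls, unless noted: active means mean inhibition above about 50% in the one-dose retest (limit read from the data); inactive means the rest.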

What do the screens show for `COc1ccc(C2=Nc3ccccc3N(C(=O)c3cccnc3)C2C(=O)NC2CCCC2)cc1` (centres undefined)?
SENP1 inh: inactive; SENP8 block-1: inactive

How did Cc1ccc(C2=NN(S(C)(=O)=O)C(c3ccc4c(c3)OCO4)C2)cc1 (centres undefined) do in these assays?
SENP1 inh: inactive; SENP6 block: 67.5; SENP8 block-1: inactive; Apaf-1 inh: inactive; SENP7 inh: 59.4; SENP8 block-2: inactive; SENP8 confirm: inactive; SENP6 conf: 62.8; SENP7 conf: 89.8; Casp3 SENP sel: 70.6; SENP luc ctr: inactive

How did C/C=C/c1ccc2c(c1)O[C@H](CN(C)C(=O)NC1CCCC1)[C@H](C)CN([C@H](C)CO)S2(=O)=O do in these assays?
SENP1 inh: inactive; SENP8 block-1: inactive

Results for O=C(c1cc(-c2ccc(Cl)cc2Cl)on1)N1CCCC1 ?
SENP1 inh: inactive; SENP6 block: 87.3; SENP8 block-1: inactive; Apaf-1 inh: inactive; SENP7 inh: 75.3; SENP8 block-2: 78.4; SENP8 confirm: inactive; SENP6 conf: inactive; SENP7 conf: 50.6; Casp3 SENP sel: inactive; SENP luc ctr: inactive

How did O=C(Nc1ccc2c(c1)OCCO2)c1ccccc1F do in these assays?
SENP1 inh: inactive; SENP6 block: 76; SENP8 block-1: inactive; Apaf-1 inh: inactive; SENP7 inh: 78; SENP8 block-2: 58; SENP8 confirm: 69; SENP6 conf: 68; SENP7 conf: 92; Casp3 SENP sel: 90; SENP luc ctr: 81

What do the screens show for `O=C(/C=C/c1ccccc1)c1ccc2c(c1)OCCCCO2`?
SENP1 inh: inactive; SENP6 block: 88.5; SENP8 block-1: inactive; Apaf-1 inh: inactive; SENP7 inh: 68.0; SENP8 block-2: inactive; SENP8 confirm: 72.0; SENP6 conf: 59.0; SENP7 conf: inactive; Casp3 SENP sel: inactive; SENP luc ctr: 75.8

Results for CC(=O)NC(CC(=O)OCC(=O)N1CCN(S(=O)(=O)c2ccc(C)cc2C)CC1)c1ccccc1 (centres undefined) ?
SENP1 inh: inactive; SENP6 block: inactive; SENP8 block-1: inactive; Apaf-1 inh: inactive; SENP7 inh: inactive; SENP8 block-2: inactive

How did CC(C)(C)c1ccc(C(=O)O/N=C(\N)c2ccccc2)cc1 do in these assays?
SENP1 inh: inactive; SENP6 block: 93; SENP8 block-1: inactive; Apaf-1 inh: inactive; SENP7 inh: 95; SENP8 block-2: 90; SENP8 confirm: 96; SENP6 conf: 96; SENP7 conf: 102; Casp3 SENP sel: 92; SENP luc ctr: inactive

What do the screens show for `CN(c1ccc(C(=O)COC(=O)C2CC2)cc1)S(C)(=O)=O`?
SENP1 inh: inactive; SENP6 block: inactive; SENP8 block-1: inactive; Apaf-1 inh: inactive; SENP7 inh: inactive; SENP8 block-2: inactive

What do the screens show for `COCCNc1nc(NCc2ccc(C(C)C)cc2)c2sccc2n1`?
SENP1 inh: inactive; SENP8 block-1: inactive

How did N/C(=N\OC(=O)c1ccc(Br)cc1)c1ccccc1 do in these assays?
SENP1 inh: inactive; SENP6 block: 93; SENP8 block-1: inactive; Apaf-1 inh: inactive; SENP7 inh: 99; SENP8 block-2: 94; SENP8 confirm: 81; SENP6 conf: 96; SENP7 conf: 102; Casp3 SENP sel: 97; SENP luc ctr: 53

Results for CCN(C[C@H]1N[C@@](CC)(C(=O)OC)[C@H]2C(=O)N(Cc3ccccc3)C(=O)[C@@H]12)S(=O)(=O)c1ccc(F)cc1 ?
SENP1 inh: inactive; SENP6 block: inactive; SENP8 block-1: inactive; Apaf-1 inh: inactive; SENP7 inh: inactive; SENP8 block-2: inactive

What do the screens show for `O=C(Nc1ccc(F)cc1)c1ccccc1F`?
SENP1 inh: inactive; SENP6 block: inactive; SENP8 block-1: inactive; Apaf-1 inh: inactive; SENP7 inh: inactive; SENP8 block-2: inactive

What do the screens show for `Cc1cc(=O)oc2ccc(OCc3ccccc3)cc12`?
SENP1 inh: inactive; SENP6 block: inactive; SENP8 block-1: inactive; Apaf-1 inh: inactive; SENP7 inh: inactive; SENP8 block-2: inactive

What do the screens show for `COc1ccccc1C1(O)CC2CCC(C1)N2S(=O)(=O)c1ccc(C(C)=O)cc1` (centres undefined)?
SENP1 inh: inactive; SENP6 block: inactive; SENP8 block-1: inactive; Apaf-1 inh: inactive; SENP7 inh: 59; SENP8 block-2: inactive; SENP8 confirm: inactive; SENP6 conf: inactive; SENP7 conf: inactive; Casp3 SENP sel: inactive; SENP luc ctr: inactive

How did CSc1ccc(-c2cccc3nncn23)cc1 do in these assays?
SENP1 inh: inactive; SENP8 block-1: inactive

What do the screens show for `O=c1c2ccccc2sc2ccc(C#CC3(O)CCCCC3)cc12`?
SENP1 inh: inactive; SENP6 block: 98.3; SENP8 block-1: inactive; Apaf-1 inh: inactive; SENP7 inh: 97.0; SENP8 block-2: 95.9; SENP8 confirm: 97.1; SENP6 conf: 98.9; SENP7 conf: 102.5; Casp3 SENP sel: 96.7; SENP luc ctr: inactive

Results for CC(=O)NC(C)(c1ccccc1)c1nc(-c2ccc(N(C)C)cc2)cs1 (centres undefined) ?
SENP1 inh: inactive; SENP8 block-1: inactive

How did CC1CCCN(c2ncnc3c2cnn3-c2ccc(Cl)cc2)C1 (centres undefined) do in these assays?
SENP1 inh: inactive; SENP6 block: 94; SENP8 block-1: inactive; Apaf-1 inh: inactive; SENP7 inh: 95; SENP8 block-2: 94; SENP8 confirm: 90; SENP6 conf: 94; SENP7 conf: 98; Casp3 SENP sel: 92; SENP luc ctr: inactive

How did CN(C(=O)Cn1c(=O)oc2cc(S(=O)(=O)N3CCCC3)ccc21)C1CCCCC1 do in these assays?
SENP1 inh: inactive; SENP6 block: inactive; SENP8 block-1: inactive; Apaf-1 inh: inactive; SENP7 inh: inactive; SENP8 block-2: inactive

How did CC(C)Nc1ccc(C(CC(N)=O)NC(=O)c2ccc(Br)cc2)cc1[N+](=O)[O-] (centres undefined) do in these assays?
SENP1 inh: inactive; SENP6 block: inactive; SENP8 block-1: inactive; Apaf-1 inh: inactive; SENP7 inh: inactive; SENP8 block-2: inactive

How did CCOC(=O)[C@]12CCC=C1N(Cc1ccc(Cl)cc1Cl)C(=O)[C@H](CC(=O)NCc1cccc(C(F)(F)F)c1)C2 do in these assays?
SENP1 inh: inactive; SENP8 block-1: inactive
